Here are results for 7 compounds from PubChem BioAssay.

SMILES strings stand for the structures. Active and inactive are the calls of the source.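 Rule for the calls, unless noted: active = compounds giving at least 50% inhibition in the cell-based MKP-3 phosphatase rescue imaging test; inactive = the rest.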

The nature of experiment [1]: inhibitors of TNFa-induced NFkB p65 translocation, primary screen, imaging, HUVEC, MLSMR starter and 10KST1 sets (AID 438;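 active = inhibition above 20% together with a positive visual image hit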;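 note: compound added about 3h40 before a 20 min TNFalpha stimulation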;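 for inhibition: signal is the nuclear over cytoplasmic p65 intensity ratio per well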). The following applies: HUVEC TNFa-induced p65 nuclear translocation; cell count: measured here: nuclei count (cytotoxicity indicator), at 2.08 µM; inhibition: at 2 µM, stronger effect = higher value, 0% TNFa-plus-vehicle, 100% no-TNFa wells.
Experiment [2] in a line: endothelial E-selectin expression blockers – imaging, HUVEC, immunofluorescence, MLSMR starter and 10KST1 sets, primary screen (AID 487;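 active = visually confirmed hit in the image check and inhibition above 20%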;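 for inhibition: signal is fraction of cell area covered by stained E-selectin grains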;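 for nuclei count: 100% = median nuclei count of all wells on the same plate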). The following applies: HUVEC TNFalpha-induced E-selectin immunofluorescence imaging, at 2 µM; inhibition: stronger effect = higher value; nuclei count: measured here: cell number, toxicity.
Experiment [3] is described as follows: Primary imaging screen for DUSP6 inhibitors that restore phospho-Erk in transfected HeLa cells, chemical complementation (AID 609).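 For inhibition: phospho-Erk level distribution per well compared with pooled transfected vehicle control wells.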 The settings on record: HeLa MKP-3 transfected, phospho-Erk imaging KS statistic, at 10 µM, cells stimulated with TPA for 15 min.
Experiment [4] has as its target Dual specificity protein phosphatase 6 (Homo sapiens) (UniProt Q16828). The description is as above. The settings on record: HeLa MKP-3 transfected, phospho-Erk imaging KS statistic; at 10 µM; stronger effect = higher value; cells stimulated with TPA for 15 min.
Experiment [5] concerns the target Voltage-gated potassium channel subunit beta-2 (Rattus norvegicus) (UniProt P62483). The experiment in a line: inhibitors of rat Kvbeta2 reductase activity – biochemical, NADPH fluorescence, primary screen (AID 622;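 active = fluorescence slope higher than the sample average by over 3 SD, cut at about -0.22 in these data, passing the limit was not always enough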;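 note: slope of raw intensity against log time taken from 70 to 1610 s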). The following applies: recombinant KvBeta, 4-cyanobenzaldehyde reduction, at 10 µM, stronger effect = higher value.
The target is the same in experiment [6]. The experiment in a line: enhancers of rat Kvbeta2 NADPH turnover – biochemical, NADPH fluorescence, primary screen (AID 623;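 active = NADPH fluorescence slope more negative than the mean of all samples by about 3 SD, 99.7% confidence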;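 note: fluorescence intensity change per second fitted from 20 to 320 s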). The following applies: Recombinant KvBeta, NADPH fluorescence decrease slope, 10 min; at 10 µM; stronger effect = lower value.
Experiment [7] concerns the target Alpha-2C adrenergic receptor (Homo sapiens) (UniProt P18825). The experiment in a line: compounds altering alpha2C-coupled GIRK flux – cell-based, HEK293 alpha2C/GIRK1/2, thallium flux, primary screen (AID 624;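 active = fluorescence slope after compound addition differing from the mean of all screened samples at 99.7% confidence, in either direction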;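 note: slope of fluorescence ratio to pre-addition baseline per second over 15 to 24 s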). The settings on record: thallium flux BTC fluorescence, at 10 µM, actives lie on both sides.
A short description of experiment [8]: inhibitors of larval lipid processing in zebrafish, primary screen, whole organism, PED6 fluorescence, gall bladder and intestine (AID 686;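 active = a full or partial loss of lipid-probe fluorescence in the fish gall bladder, intestine or both, judged by eye; inactive = no fluorescence loss, or compound toxic to the fish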;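 note: larvae 5 to 7 days old with five fish per well; signal comes from phospholipase A2 cleavage of quenched PED6 carried via bile; overnight exposure to compound and PED6 before scoring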). The settings on record: Zebrafish larvae PED6 lipid processing, fluorescence scoring; screened at 20 µM (by protocol). Put shortly:
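system = live zebrafish larvae aged 5-7 days, whole organism | probe or stimulus = ingested quenched lipid PED6 at 100 nM | doses = 20 µM single dose | timing = overnight exposure | detection = fluorescence microscopy with visual scoring of gall bladder and intestine | read-out = visual per-well fluorescence inhibition score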

A short description of experiment [9]: loss of swimming-algae plug formation – whole organism, Chlamydomonas reinhardtii, WT vs cilia-less mutant, absorbance, 96-well, primary screen (AID 463189;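 active = inhibition at or above 50% relative to wild type and mutant plate controls; inactive = inhibition below 50%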;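 note: 0% = wild type cc124 cells in DMSO and 100% = ciliumless bld1 mutant cells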). The following applies: Chlamydomonas reinhardtii gravitaxis, OD600 absorbance, 2 days; at 10 µM; stronger effect = higher value.
The mark [10] stands for this setting: measured here: cell density z-score.
The mark [11] stands for this setting: measured here: nuclear c-Myc green intensity z-score.
[12] abbreviates: measured here: nuclear pErk red intensity z-score, stronger effect = higher value.

Chain of Alpha-2C adrenergic receptor (Homo sapiens) (P18825 whole entry, looked up): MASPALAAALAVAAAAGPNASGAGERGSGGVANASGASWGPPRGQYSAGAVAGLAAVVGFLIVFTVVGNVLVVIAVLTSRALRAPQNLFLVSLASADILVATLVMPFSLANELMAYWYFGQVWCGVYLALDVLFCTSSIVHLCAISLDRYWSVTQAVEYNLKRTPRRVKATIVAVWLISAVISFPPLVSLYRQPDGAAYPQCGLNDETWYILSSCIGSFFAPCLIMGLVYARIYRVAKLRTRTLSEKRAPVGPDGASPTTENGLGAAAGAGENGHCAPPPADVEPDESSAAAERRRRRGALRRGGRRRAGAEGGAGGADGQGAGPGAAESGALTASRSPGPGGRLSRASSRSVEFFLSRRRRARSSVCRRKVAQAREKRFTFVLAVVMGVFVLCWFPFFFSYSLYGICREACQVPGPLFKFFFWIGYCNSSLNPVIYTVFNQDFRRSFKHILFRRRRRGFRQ
Chain of Voltage-gated potassium channel subunit beta-2 (Rattus norvegicus) (P62483 whole entry, looked up): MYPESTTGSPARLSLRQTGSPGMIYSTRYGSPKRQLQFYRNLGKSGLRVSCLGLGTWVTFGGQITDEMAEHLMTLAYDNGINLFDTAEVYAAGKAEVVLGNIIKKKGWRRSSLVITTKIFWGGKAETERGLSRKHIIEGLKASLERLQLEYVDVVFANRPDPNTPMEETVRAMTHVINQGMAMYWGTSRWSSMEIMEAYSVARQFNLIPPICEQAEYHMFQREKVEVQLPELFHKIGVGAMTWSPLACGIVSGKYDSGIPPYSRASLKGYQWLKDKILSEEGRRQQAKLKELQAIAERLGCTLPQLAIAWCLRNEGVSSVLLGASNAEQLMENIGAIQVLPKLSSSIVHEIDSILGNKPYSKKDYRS
Chain of Dual specificity protein phosphatase 6 (Homo sapiens) (Q16828 whole entry, looked up): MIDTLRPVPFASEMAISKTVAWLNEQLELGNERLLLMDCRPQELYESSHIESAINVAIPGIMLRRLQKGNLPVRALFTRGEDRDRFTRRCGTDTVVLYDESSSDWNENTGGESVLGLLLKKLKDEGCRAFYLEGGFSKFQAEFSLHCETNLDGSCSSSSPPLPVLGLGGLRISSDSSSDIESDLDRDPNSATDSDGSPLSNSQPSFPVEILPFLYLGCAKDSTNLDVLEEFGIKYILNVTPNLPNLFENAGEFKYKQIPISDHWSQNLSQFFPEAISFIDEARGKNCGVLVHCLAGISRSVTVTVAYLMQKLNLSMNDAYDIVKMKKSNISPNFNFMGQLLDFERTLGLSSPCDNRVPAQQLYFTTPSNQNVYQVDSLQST

For `Nc1nnc(Cc2ccc(Cl)c(Cl)c2)s1`, in [1], the cell count amounted to 621. Besides, the inhibition in experiment [1] was 2.9% (inactive); in experiment [2], 33.3% (inactive); in [4] it was -7.86% (inactive); in experiment [9], 2.91% (inactive). Besides, the nuclei count in experiment [2] was 174%. In addition, the values for the z-score in experiment [3] (setting [10]), in experiment [3] (setting [11]) and in [3] (setting [12]) were 0.377, 1.31 and -0.983, respectively. Moreover, the fluorescence slope in [5] was -0.369 (inactive). In addition, the NADPH fluorescence slope in experiment [6] was -3.6e-05 (inactive). In addition, the slope in experiment [7] is 0.00535 (inactive). For the same compound, in experiment [8], the compound was called inactive.

Take `CC1(C)Cc2c(C#N)c(SCC(=O)c3ccccc3)nc(N3CCCC3)c2CO1`: the cell count in [1] worked out at 520. The inhibition in experiment [1] is -6.5% (inactive); in experiment [2], 15.1% (inactive); in [4], 9.82% (inactive); in experiment [9] it was 46.4% (inactive). The compound also gave a nuclei count in experiment [2] of 115%. Besides, the z-score in experiment [3] (setting [10]) was 1.33; in [3] (setting [11]) it was -0.926; in [3] (setting [12]), -0.674. Further, in [5], the fluorescence slope was -0.395 (inactive). For the same compound, the NADPH fluorescence slope in experiment [6] was 8.2e-06 (inactive). In [7], the slope was 0.00654 (inactive). Besides, the result in experiment [8] was inactive.

As to `O=C1OC(Nc2ccc(Br)cc2F)c2ccccc21` (stereo unspecified), in experiment [1], the cell count turned out to be 426. The inhibition in experiment [1] is -1.6% (inactive); in experiment [2], -16.9% (inactive); in [4], -2.91% (inactive); in experiment [9], -4.19% (inactive). The nuclei count in [2] is 149%. The z-score was 0.057 in experiment [3] (setting [10]), -0.568 in experiment [3] (setting [11]) and 0.211 in [3] (setting [12]). For the same compound, in experiment [5], the fluorescence slope was -0.383 (inactive). In [6], the NADPH fluorescence slope is -4.6e-05 (inactive). The slope in experiment [7] is 0.00575 (inactive). The compound was classed as inactive in experiment [8].

On to `CCCCC1(C(=O)OCC)CC(CN2CCOCC2)OC1=O` (stereo unspecified), for which, in experiment [1], the cell count worked out at 448. Further, the inhibition is -21.5% (inactive) in [1], -182% (inactive) in experiment [2], -8.95% (inactive) in [4] and 3.54% (inactive) in [9]. In [2], the nuclei count stood at 167%. In addition, the z-score in [3] (setting [10]) was -1.27; in [3] (setting [11]), -1.52; in experiment [3] (setting [12]), 2.46. For the same compound, the fluorescence slope in experiment [5] is -0.314 (inactive). For the same compound, the NADPH fluorescence slope in experiment [6] was 1.1e-05 (inactive). In addition, the slope in experiment [7] is 0.00504 (inactive). Further, in [8], the result was inactive.

With `N#Cc1c(N)nc(SCc2ccccn2)c(C#N)c1-c1cccs1`, the cell count in experiment [1] amounted to 526. Further, the inhibition in experiment [1] was -6.5% (inactive); in experiment [2] it was -189% (inactive); in [4] it was 4.25% (inactive); in experiment [9], 1.02% (inactive). Besides, the nuclei count in experiment [2] was 176%. Besides, the z-score in [3] (setting [10]) was 0.739; in experiment [3] (setting [11]) it was 1.34; in experiment [3] (setting [12]), -0.969. Further, the fluorescence slope in experiment [5] is -0.289 (inactive). In addition, the NADPH fluorescence slope in [6] was 1.5e-05 (inactive). For the same compound, the slope in [7] is 0.00485 (inactive). The outcome in experiment [8] was inactive.

On to `Cc1cc(C)n(C(=O)CSc2nc3ccccc3o2)n1`, for which, in [1], the cell count is 551. The inhibition in [1] was -6.6% (inactive); in experiment [2], -100% (inactive); in experiment [4] it was 19.8% (inactive); in [9] it was 25.1% (inactive). This compound had a nuclei count in experiment [2] of 138%. Moreover, the z-score amounted to 0.355 in [3] (setting [10]), 0.587 in experiment [3] (setting [11]) and 0.0282 in [3] (setting [12]). Further, the fluorescence slope in [5] was -0.488 (inactive). Moreover, the NADPH fluorescence slope in experiment [6] was -4.3e-05 (inactive). Besides, the slope in experiment [7] is 0.00455 (inactive). In addition, the compound was classed as inactive in experiment [8].

Take `CN1C2C=C3C(C#N)=C(N)C(C#N)(C#N)[C@@H](c4cccs4)C3C1CC2` (stereo partly specified): the cell count in [1] was determined as 494. The inhibition in experiment [1] was -6.5% (inactive); in experiment [2], -7.4% (inactive); in experiment [4], 22.7% (inactive); in experiment [9], -3.84% (inactive). This compound came in with a nuclei count in experiment [2] of 116%. For the same compound, the z-score in experiment [3] (setting [10]) was 0.352; in experiment [3] (setting [11]), -1.56; in experiment [3] (setting [12]), 0.939. For the same compound, the fluorescence slope in experiment [5] is -0.419 (inactive). In addition, the NADPH fluorescence slope in experiment [6] was 2.6e-06 (inactive). Besides, in [7], the slope was 0.00481 (inactive). Moreover, in experiment [8], the outcome was inactive.

The inhibition is the drop in the measured response relative to a control, in per cent.
